# Bioassay records as filed in PubChem BioAssay.
# KCNK9 block: KCNK9 potassium channel inhibitors, primary screen, HEK293 cells, thallium flux; Potassium channel subfamily K member 9 (Homo sapiens), Q9NPC2; FluxOR thallium flux fluorescence; stronger effect = lower value; B-score at 10 µM; 310,000 tested, 1.2% active; AID 488922, 2010;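 active = ratio B-score over 3 SD below the library mean, with starting fluorescence within 5 SD of its mean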;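 note: negative B-score means less thallium flux so channel inhibition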
# Target sequence (Q9NPC2 whole entry, looked up): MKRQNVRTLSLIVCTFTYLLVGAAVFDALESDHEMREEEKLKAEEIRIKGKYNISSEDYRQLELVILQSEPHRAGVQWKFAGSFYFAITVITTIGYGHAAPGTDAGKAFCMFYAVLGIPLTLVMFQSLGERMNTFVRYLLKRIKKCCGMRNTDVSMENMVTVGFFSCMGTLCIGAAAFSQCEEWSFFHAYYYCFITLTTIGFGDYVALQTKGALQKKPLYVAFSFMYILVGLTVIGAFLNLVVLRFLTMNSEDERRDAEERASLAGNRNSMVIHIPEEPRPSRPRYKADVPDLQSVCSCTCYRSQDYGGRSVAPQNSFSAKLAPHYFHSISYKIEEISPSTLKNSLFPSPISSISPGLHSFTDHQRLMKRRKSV
# KCNQ1 pot: potentiators or activators of KCNQ1 channel, primary screen, cell-based, thallium flux, high-throughput. CHO-K1 KCNQ1, thallium flux FluxOR fluorescence; stronger effect = higher value. B-score at 10 µM. 310,000 tested, 0.35% active. AID 2648, 2010;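 active = fluorescence ratio B-score, a plate-corrected score, at least three library SD, with initial intensity B-score within 5 SD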
#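 System: CHO-K1 cells stably expressing KCNQ1 / Medium: assay buffer for compound exposure, DMSO matched across wells / Reagent: thallium- and potassium-containing depolarizing buffer / Compound: one concentration, matched DMSO / Incubation: 20 min compound pretreatment at room temperature / Measured by: kinetic FluxOR fluorescence, 10 s baseline plus 110 s post-stimulus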
# KCNQ1 inh: inhibitors of human KCNQ1 channel, primary screen, cell-based, thallium flux, high-throughput; B-score at 10 µM; CHO-K1 KCNQ1, FluxOR thallium flux fluorescence; stronger effect = higher value; 310,000 tested, 1.3% active; Potassium voltage-gated channel subfamily KQT member 1 (Homo sapiens), P51787; AID 2642, 2010;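 active = compounds whose thallium flux B-score, printed positive for inhibition, exceeds three library SD while starting fluorescence stays within three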;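 note: channel opened by potassium depolarization with thallium stimulus after 20 min compound exposure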
# Kir21 inh: inhibitors of mouse Kir2.1 inward-rectifier potassium channel. Inward rectifier potassium channel 2 (Mus musculus), P35561. HEK293-Kir2.1, FluxOR thallium flux fluorescence; stronger effect = lower value. B-score at 10 µM. 310,000 tested, 0.85% active. AID 1672, 2009;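 active = fluorescence ratio B-score at or below minus 3 SD of library scores, with starting-brightness B-score within 2 SD, cut at about -4.2 in these data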;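 note: channel flux triggered by added potassium and thallium sulfate stimulus; B-score of peak minus minimum fluorescence over baseline after thallium stimulus; more negative B-score means stronger Kir2.1 block with less thallium influx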
# hERG protect: hERG rescue from dofetilide block, primary screen, cell-based, CHO-hERG, FluxOR thallium flux, dofetilide IC70; Voltage-gated inwardly rectifying potassium channel KCNH2 (Homo sapiens), Q12809; dofetilide IC70 present; activation (rescue from dofetilide block), less the hit threshold, % at 10 µM; 310,000 tested, 0.51% active;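 active = activation above the mean of controls blocked by dofetilide plus 5 SD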;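 note: thallium influx through hERG after potassium depolarization seen as dye fluorescence rise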
# KCNK3 block: human KCNK3 channel inhibitors, primary screen, CHO cells, FluxOR thallium flux, B-score. Potassium channel subfamily K member 3 (Homo sapiens), O14649. FluxOR fluorescence; stronger effect = lower value. B-score at 10 µM. 340,000 tested, 0.84% active. AID 602410, 2012;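 active = B-score under library mean minus 4 SD, starting fluorescence ratio at most library mean plus 5 SD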;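 note: more negative B-score means stronger inhibition of thallium flux through KCNK3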
# KCNK9 inh conf: KCNK9 potassium channel inhibitors, confirmation, HEK293 cells, thallium flux, duplicate. shares compounds with KCNK9 block. FluxOR thallium flux fluorescence. AID 492992, 2010. 4,900 tested, 43% active. inhibition, % at 10 µM;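 active = thallium signal inhibited by more than 5 SD of the compound-free buffer control wells, on both duplicate plates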;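 note: 0% = assay buffer control wells without compound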
# Kir21 sel: mouse Kir2.1 channel inhibition, confirmation, selectivity assay for KCNK9 modulator project, cell-based, HEK293, thallium flux. 4,900 tested, 4% active. inhibition, % at 10 µM. AID 492993, 2010. Kir2.1 cells, FluxOR thallium flux fluorescence. shares compounds with KCNK9 block;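 active = thallium signal drop more than 5 SD beyond the mean of the no-compound control wells, seen in both duplicate plates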;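 note: signal is fluorescence rise after thallium addition divided by baseline fluorescence; plate controls were assay buffer only for no effect and full block by chlorpromazine control for full effect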
# HEK293 Tl ctr: thallium flux in non-induced HEK293 cells, confirmation, counter-screen for KCNK9 inhibitor project, cell-based, second counter screen, non-induced KCNK9-HEK293. 4,900 tested, 40% active. shares compounds with KCNK9 block. FluxOR thallium flux. inhibition, % at 10 µM;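 active = thallium signal drop beyond 5 SD of the untreated control mean, on both duplicate plates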;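 note: plate controls were buffer only IC0 wells for no effect and SID17386958 at its maximal inhibitory level for full effect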
# * = called active by the depositor; i = inactive; . = no result given. The list is not random: actives were taken first. Their share in the collection is about 3.8%.
SMILES,KCNK9 block,KCNQ1 pot,KCNQ1 inh,Kir21 inh,hERG protect,KCNK3 block,KCNK9 inh conf,Kir21 sel,HEK293 Tl ctr
O=C(CN1CCc2cc3c(cc2C1)OCCCO3)Nc1cccc(Br)c1,i,i,i,2.2,-11,i,i,i,i
COc1cc2c(cc1OC)C(c1cccc([N+](=O)[O-])c1)N(C(=O)CCC(=O)O)CC2 (stereo not drawn),i,i,i,0.06,-3,i,.,.,.
O=c1[nH]c(NNC(=S)NC2CCCCC2)nc2c1C1(CCCC1)Cc1ccccc1-2,i,i,6*,-0.92,-14,i,i,i,i
CCOc1ccc(C(C(=O)NC2CCCC2)N(Cc2ccccc2)C(=O)c2nsc(Cl)c2Cl)cc1 (stereo not drawn),-15*,i,i,-0.6,-6,i,72%*,i,40%*
Cc1nc(CN(C)C(=O)c2cc(COc3c(F)cccc3F)on2)cs1,i,i,i,-0.23,-20,i,.,.,.
Cc1cc2nnc(SC3CCCCN(C(=O)c4ccc(F)cc4)C3=O)n2c2ccccc12 (stereo not drawn),i,i,i,0.02,-5,i,i,i,i
COC(=O)c1c(NC(C)=O)csc1C,i,i,i,0.07,-7,i,.,.,.
CCOC(=O)[C@@H]1[C@H]2COc3ccccc3[C@@H]2N2C(=O)N(c3cccc(Cl)c3)C(=O)[C@@]12C,-12*,i,i,-0.07,-14,i,56%*,i,35%*
Cc1ccc(C(=O)Nc2ccccc2-c2ccccc2)cc1S(=O)(=O)Nc1cccc(C)c1C,-9.4*,i,6*,-0.31,-7,-11*,40%*,i,42%*
CCc1c(O)nc(SCC(=O)Nc2ccc(OC)cc2)n(C2CCCCC2)c1=O,i,i,i,1.2,-16,i,.,.,.
COc1ccc(C(C)=O)cc1CSc1nc2ccccc2c(=O)n1-c1ccccc1C,-9*,i,i,-0.79,-5,i,32%*,i,32%*
CCOc1ccccc1N/C=C(\C#N)c1nc2ccccc2n1C,-11*,i,i,0.55,-5,i,i,i,i
O=C(CC1CC2CCC1C2)NC1CCCCCCC1 (stereo not drawn),i,i,i,0.36,-7,i,.,.,.
COC(=O)/C=C/c1ccccc1S(=O)(=O)N(Cc1ccccc1)Cc1ccco1,-8.5*,i,i,-0.94,-9,i,30%*,i,38%*
COc1ccccc1NS(=O)(=O)c1cc(NC(=O)C(C)C)ccc1N1CCCCC1,-11*,i,i,0.79,-4,i,52%*,i,35%*
CCc1ccc2c(c1)C(NC(C)=O)C(=O)N2CCN1CCOCC1 (stereo not drawn),i,i,i,0.02,-6,i,.,.,.
CCOn1c(=O)c(=O)n(OC)c2ccccc21,i,i,i,-0.12,-3,i,.,.,.
CCCC(=O)Nc1nc(C)c(-c2csc(Nc3cc(OC)ccc3OC)n2)s1,-17*,i,i,0.8,-13,i,i,i,i
